The nature of series [1]: Stability of compound at pH 9. In kind it is physicochemical. Conditions: buffer.
A short description of series [2]: Stability of compound at pH 2. In kind it is physicochemical. The conditions noted are these: buffer.
The nature of series [3]: Cytotoxicity against mutant K-ras-transformed human T29Kt1 cells assessed as cell viability after 3 days by sulforhodamine B assay. Format: functional, cell-based. Conditions: T29Kt1, 72 h. Summed up: (§1)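 Monolayer cultures were grown in RPMI-1640 or DMEM with 10% heat-inactivated fetal calf serum and penicillin/streptomycin, at 37°C and 5% CO2. Cells were exposed for 3 days to compound from 10−4.5 M (31.6 μM) down to 10−8 M (10 nM), with 1% DMSO as the control. Viability was read by sulforhodamine B. IC50 was the dose halving surviving cells versus control, run in quadruplicate and repeated at least three times.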
In general terms: The SRB assay estimates cell density from bound dye.

Series [4] is described as follows: Stability of compound at pH 7.4. In kind it is physicochemical. The conditions noted are these: buffer.
Series [5] can be described thus: Stability of compound at pH 6. Format: physicochemical. Conditions: buffer.
Series [6] is described as follows: Stability of compound at pH 4. Format: physicochemical. Conditions: buffer.
Series [7] in a line: Cytotoxicity against human T29 cells assessed as cell viability after 3 days by sulforhodamine B assay. In kind it is cell-based. Conditions: T29, 72 h. Summed up: as §1
For another series, the system named is NCI-H460. In words: Cytotoxicity against human H460 cells assessed as cell viability after 3 days by sulforhodamine B assay. Conditions: NCI-H460, 72 h. Format: functional, cell-based. In outline: as §1

By IC50 is commonly meant the midpoint of a concentration-inhibition curve. On to `OCc1cn(Cc2ccc(Cl)cc2)c2ccc(Cl)cc12`, for which the Stability entry in series [1] was “Stable”; in series [2], “Unstable”; in series [4], “Stable”; in series [5], “Stable”; in series [6] it was “Stable”. In addition, the results for the IC50 (in series [3]; in series [7]; in the series with NCI-H460) were 13000 nM, over 31600 nM and 5750 nM, respectively.

As for `OCc1cn(Cc2ccc(Br)c(Br)c2)c2ccccc12`, the Stability result in series [1] is recorded as “Stable”; in series [2], “Unstable”; in series [4], “Stable”; in series [5], “Stable”; in series [6] it was “Stable”. The half-maximal inhibitory concentration (IC50) in series [3] was 100 nM; in series [7], over 31600 nM; in the series with NCI-H460 it was 50 nM.

For the compound `COc1ccc2c(c1)c(CO)cn2Cc1ccc(Cl)cc1`, the Stability entry in series [1] is “Stable”; in series [2], “Unstable”; in series [4], “Stable”; in series [5] it was “Stable”; in series [6], “Stable”. For the same compound, the values for the concentration for half-maximal inhibition (IC50) (in series [3]; in series [7]; with NCI-H460) were 12500 nM, over 31600 nM and 1510 nM, respectively.

With `OCc1cn(Cc2cccc(F)c2)c2ccccc12`, the Stability entry in series [1] is “Stable”; in series [2], “Unstable”; in series [4], “Stable”; in series [5], “Stable”; in series [6] it was “Stable”. For the same compound, the IC50 in series [3] is 20 nM; in series [7], over 31600 nM; in the series on NCI-H460, 40 nM.

For `O=[N+]([O-])c1ccc(Cn2cc(CO)c3ccccc32)cc1`, the Stability entry in series [1] is reported as “Stable”; in series [2], “Unstable”; in series [4], “Stable”; in series [5] it was “Stable”; in series [6], “Stable”. The IC50 was 150 nM in series [3], over 31600 nM in series [7] and 79 nM in the series with NCI-H460.

As to `OCc1cn(Cc2ccc(Cl)cc2)c2cc(F)ccc12`, the Stability result is “Stable” in series [1]; “Unstable” in series [2]; “Stable” in series [4]; “Stable” in series [5]; “Stable” in series [6]. For the same compound, the figures for the 50% inhibitory concentration (IC50) (in series [3]; in series [7]; with NCI-H460) were 1000 nM, over 31600 nM and 450 nM, respectively.

As to `COc1ccc(Cn2cc(CO)c3ccccc32)cc1`, the Stability entry in series [1] is recorded as “Stable”; in series [2], “Unstable”; in series [4], “Stable”; in series [5], “Stable”; in series [6], “Stable”. Further, the IC50 in series [3] is 63 nM; in series [7], over 31600 nM; in the series on NCI-H460, 79 nM.

As for `OCc1cn(Cc2cccc(I)c2)c2ccccc12`, the Stability entry in series [1] was “Stable”; in series [2], “Unstable”; in series [4] it was “Stable”; in series [5] it was “Stable”; in series [6] it was “Stable”. Besides, the IC50 in series [3] was 20 nM; in series [7], over 31600 nM; with NCI-H460, 100 nM.

Take `OCc1cn(Cc2ccc(C(F)(F)F)cc2)c2ccccc12`: the Stability result in series [1] was “Stable”; in series [2] it was “Unstable”; in series [4] it was “Stable”; in series [5], “Stable”; in series [6], “Stable”. Also, the IC50 is 1250 nM in series [3], over 31600 nM in series [7] and 1250 nM with NCI-H460.

On to `OCc1cn(Cc2cccc(Br)c2)c2ccccc12`, for which the Stability result in series [1] is recorded as “Stable”; in series [2], “Unstable”; in series [4] it was “Stable”; in series [5], “Stable”; in series [6], “Stable”. For the same compound, the IC50 is 32 nM in series [3], over 31600 nM in series [7] and 28 nM in the series with NCI-H460.

With `O=[N+]([O-])c1cccc(Cn2cc(CO)c3ccccc32)c1`, the Stability entry in series [1] was “Stable”; in series [2], “Unstable”; in series [4] it was “Stable”; in series [5], “Stable”; in series [6], “Stable”. The half-inhibitory concentration (IC50) was 390 nM in series [3], over 31600 nM in series [7] and 39 nM with NCI-H460.

`OCc1cn(Cc2ccc(Cl)c(Cl)c2)c2ccccc12`: the Stability result in series [1] is reported as “Stable”; in series [2] it was “Unstable”; in series [4] it was “Stable”; in series [5], “Stable”; in series [6], “Stable”. For the same compound, the values for the IC50 (in series [3]; in series [7]; with NCI-H460) were 310 nM, over 31600 nM and 31 nM, respectively.

As for `OCc1cn(Cc2cccc(C(F)(F)F)c2)c2ccccc12`, the Stability entry in series [1] is listed as “Stable”; in series [2], “Unstable”; in series [4] it was “Stable”; in series [5], “Stable”; in series [6], “Stable”. Moreover, the IC50 in series [3] was 560 nM; in series [7], over 31600 nM; in the series on NCI-H460 it was 39 nM.

On to `OCc1cn(Cc2ccc(Cl)cc2)c2ccc(F)cc12`, for which the Stability entry in series [1] is on record as “Stable”; in series [2] it was “Unstable”; in series [4] it was “Stable”; in series [5], “Stable”; in series [6], “Stable”. For the same compound, the figures for the IC50 (in series [3]; in series [7]; in the series on NCI-H460) were 80 nM, 8120 nM and 30 nM, respectively.

On to `Cc1ccc(Cn2cc(CO)c3ccccc32)cc1`, for which the Stability result in series [1] was “Stable”; in series [2], “Unstable”; in series [4], “Stable”; in series [5], “Stable”; in series [6], “Stable”. The half-inhibitory concentration (IC50) in series [3] is 150 nM; in series [7], over 31600 nM; in the series with NCI-H460, 31 nM.

As for `OCc1cn(Cc2ccccc2)c2ccccc12`, the Stability result in series [1] is “Stable”; in series [2] it was “Unstable”; in series [4] it was “Stable”; in series [5] it was “Stable”; in series [6] it was “Stable”. For the same compound, the concentration for half-maximal inhibition (IC50) was 30 nM in series [3], 14500 nM in series [7] and 112 nM with NCI-H460.

Consider `OCc1cn(Cc2ccc(F)cc2)c2ccccc12`, for which the Stability entry in series [1] was “Stable”; in series [2], “Unstable”; in series [4] it was “Stable”; in series [5], “Stable”; in series [6] it was “Stable”. The IC50 was found to be 30 nM in series [3], 17000 nM in series [7] and 118 nM with NCI-H460.

On to `Cn1cc(CO)c2cc(F)ccc21`, for which the Stability entry in series [1] is reported as “Stable”; in series [2], “Unstable”; in series [4], “Stable”; in series [5], “Stable”; in series [6], “Stable”. The values for the IC50 (in series [3]; in series [7]; with NCI-H460) were 13800 nM, over 31600 nM and 16900 nM, respectively.

`Cc1cccc(Cn2cc(CO)c3ccccc32)c1`: the Stability result in series [1] is “Stable”; in series [2], “Unstable”; in series [4] it was “Stable”; in series [5], “Stable”; in series [6] it was “Stable”. For the same compound, the IC50 in series [3] was 1000 nM; in series [7] it was over 31600 nM; with NCI-H460 it was 31 nM.

For `OCc1cn(Cc2ccccc2Cl)c2ccccc12`, the Stability entry in series [1] is reported as “Stable”; in series [2] it was “Unstable”; in series [4], “Stable”; in series [5], “Stable”; in series [6], “Stable”. For the same compound, the values for the IC50 (in series [3]; in series [7]; in the series on NCI-H460) were 2510 nM, over 31600 nM and 100 nM, respectively.

For `OCc1cn(Cc2ccc(Cl)cc2Cl)c2ccccc12`, the Stability entry is listed as “Stable” in series [1]; “Unstable” in series [2]; “Stable” in series [4]; “Stable” in series [5]; “Stable” in series [6]. The IC50 in series [3] was 1580 nM; in series [7], over 31600 nM; in the series with NCI-H460, 79 nM.

For `Cc1ccc(Cn2cc(CO)c3cc(F)ccc32)cc1`, the Stability result was “Stable” in series [1]; “Unstable” in series [2]; “Stable” in series [4]; “Stable” in series [5]; “Stable” in series [6]. Further, the IC50 in series [3] was determined as 30 nM; in series [7] it was 11700 nM; in the series with NCI-H460 it was 10 nM.

Values taken from ChEMBL document CHEMBL1772965, “Analogues and derivatives of oncrasin-1, a novel inhibitor of the C-terminal domain of RNA polymerase II and their antitumor activities” (J Med Chem, 2011).
